Test results taken from ChEMBL document CHEMBL4145681, “Discovery of Novel Aminotetralines and Aminochromanes as Selective and Competitive Glycine Transporter 1 (GlyT1) Inhibitors” (J Med Chem, 2018).
pIC50, pKi: −log10 of the molar value. Activity calls are given as the source filed them. The rule behind the calls is not given here.

Key:
[1] = target: T1, Sodium- and chloride-dependent glycine transporter 1 (Homo sapiens, UniProt P48067); test: Displacement of [3H]N-Methyl-SSR504734 from human GlyT1c expressed in cell membranes incubated for 1 hr by liquid scintillation spectrometry
T1 sequence (P48067 whole entry): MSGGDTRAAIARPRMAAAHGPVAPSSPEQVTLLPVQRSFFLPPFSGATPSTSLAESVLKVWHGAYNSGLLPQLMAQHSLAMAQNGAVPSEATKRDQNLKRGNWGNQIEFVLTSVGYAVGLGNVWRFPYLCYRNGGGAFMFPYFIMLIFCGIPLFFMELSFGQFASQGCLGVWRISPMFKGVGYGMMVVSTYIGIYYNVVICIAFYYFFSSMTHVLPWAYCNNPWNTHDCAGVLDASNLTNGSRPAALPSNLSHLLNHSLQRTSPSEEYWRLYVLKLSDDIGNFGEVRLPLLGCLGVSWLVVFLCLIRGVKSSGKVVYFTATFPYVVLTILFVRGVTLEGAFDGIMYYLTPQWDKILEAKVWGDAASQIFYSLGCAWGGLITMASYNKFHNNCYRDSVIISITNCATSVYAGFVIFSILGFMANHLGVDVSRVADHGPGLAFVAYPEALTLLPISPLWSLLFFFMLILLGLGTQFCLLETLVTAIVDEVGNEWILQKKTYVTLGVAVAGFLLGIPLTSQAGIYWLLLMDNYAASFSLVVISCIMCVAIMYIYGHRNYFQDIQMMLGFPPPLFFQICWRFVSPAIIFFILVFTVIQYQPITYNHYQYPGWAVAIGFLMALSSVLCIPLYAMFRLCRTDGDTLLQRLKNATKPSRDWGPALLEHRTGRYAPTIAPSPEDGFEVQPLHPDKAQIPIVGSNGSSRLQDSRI

[2] = Clearance in human liver microsomes at 0.5 uM incubated up to 30 mins in presence of NADPH by LC-MS/MS method; type: ADME, microsome; settings: read-out: CLH
[3] = Clearance in rat liver microsomes at 0.5 uM incubated up to 30 mins in presence of NADPH by LC-MS/MS method; type: ADME, microsome; settings: read-out: CLH
[4] = Oral bioavailability in Sprague-Dawley rat at measured after 8 to 24 hrs by LC-MS/MS method; type: ADME, organism-based; settings: in vivo
[5] = target: T2, Sodium- and chloride-dependent glycine transporter 1 (Homo sapiens) (UniProt P48067); test: Competitive inhibition of GlyT1c (unknown origin) expressed in Xenopus laevis oocytes clamped at -60 mV assessed as reduction in glycine-induced membrane currents at 300 nM pre-treated with glycine for 1 min followed by compound dosing for 3 mins by two-electrode voltage clamp assay; type: cell-based
T2 sequence (whole entry): T1 sequence (P48067 whole entry)
Outline: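 Oocytes expressing GlyT1c were stimulated with 10 µM or 3000 µM glycine to evoke transporter current. Compound at 300 nM was added to the glycine solution, and % inhibition of the current was calculated. Mode of inhibition was judged by comparing inhibition at the two glycine levels. Data are mean ± SD, N>4 oocytes.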

Cytochrome P450 3A4 = Cytochrome P450 3A4 (Homo sapiens, UniProt P08684); test: Inhibition of CYP3A4 in human liver microsomes in presence of NADPH regeneration mixture using luciferin IPA-OH substrate by P450-Glo assay; type: ADME
[6] = target: Voltage-gated inwardly rectifying potassium channel KCNH2 (Homo sapiens, UniProt Q12809); test: Inhibition of human ERG
[7] = Efflux ratio in MDCK2-MDR1 cells at 1 uM incubated fro 1 hr by LC-MS/MS method; type: ADME, cell-based, Canis lupus familiaris; settings: dog, MDCK-MDR1
Mus musculus = test: In-vivo binding affinity to GlyT1 in mouse assessed as target occupancy in forebrains dosed intraperitoneally using [3H]N-methyl-SSR504734 as radioligand after 1 hr by liquid scintillation counting method; type: functional; settings: ip
Outline: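 Mice dosed i.p. at several doses; forebrain homogenates then tested ex vivo for binding of a GlyT1 radioligand to give target occupancy, with ED50 for 50% occupancy estimated across the dose range.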

[8] = fCmax in Sprague-Dawley rat brain at 2 mg/kg, ip measured after 8 to 24 hrs by LC-MS/MS method; type: ADME, organism-based; settings: in vivo
[9] = Ratio of free drug level in brain to plasma of Sprague-Dawley rat at 2 mg/kg, ip measured after 8 to 24 hrs by LC-MS/MS method; type: ADME, organism-based

Sequence of Cytochrome P450 3A4 (P08684 whole entry): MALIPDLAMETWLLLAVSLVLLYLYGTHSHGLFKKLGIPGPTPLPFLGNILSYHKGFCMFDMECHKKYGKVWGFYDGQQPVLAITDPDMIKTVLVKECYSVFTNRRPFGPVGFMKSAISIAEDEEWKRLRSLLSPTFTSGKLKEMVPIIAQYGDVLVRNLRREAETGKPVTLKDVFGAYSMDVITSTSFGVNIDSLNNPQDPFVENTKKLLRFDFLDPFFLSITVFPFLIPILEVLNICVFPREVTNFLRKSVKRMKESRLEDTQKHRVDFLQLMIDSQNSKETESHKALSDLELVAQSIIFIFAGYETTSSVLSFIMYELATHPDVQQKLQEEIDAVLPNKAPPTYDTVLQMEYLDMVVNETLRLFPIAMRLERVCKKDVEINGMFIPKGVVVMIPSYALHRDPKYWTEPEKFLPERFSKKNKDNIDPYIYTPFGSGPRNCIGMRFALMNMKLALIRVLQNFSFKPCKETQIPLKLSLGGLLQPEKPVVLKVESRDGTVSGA
Sequence of Voltage-gated inwardly rectifying potassium channel KCNH2 (Q12809 whole entry): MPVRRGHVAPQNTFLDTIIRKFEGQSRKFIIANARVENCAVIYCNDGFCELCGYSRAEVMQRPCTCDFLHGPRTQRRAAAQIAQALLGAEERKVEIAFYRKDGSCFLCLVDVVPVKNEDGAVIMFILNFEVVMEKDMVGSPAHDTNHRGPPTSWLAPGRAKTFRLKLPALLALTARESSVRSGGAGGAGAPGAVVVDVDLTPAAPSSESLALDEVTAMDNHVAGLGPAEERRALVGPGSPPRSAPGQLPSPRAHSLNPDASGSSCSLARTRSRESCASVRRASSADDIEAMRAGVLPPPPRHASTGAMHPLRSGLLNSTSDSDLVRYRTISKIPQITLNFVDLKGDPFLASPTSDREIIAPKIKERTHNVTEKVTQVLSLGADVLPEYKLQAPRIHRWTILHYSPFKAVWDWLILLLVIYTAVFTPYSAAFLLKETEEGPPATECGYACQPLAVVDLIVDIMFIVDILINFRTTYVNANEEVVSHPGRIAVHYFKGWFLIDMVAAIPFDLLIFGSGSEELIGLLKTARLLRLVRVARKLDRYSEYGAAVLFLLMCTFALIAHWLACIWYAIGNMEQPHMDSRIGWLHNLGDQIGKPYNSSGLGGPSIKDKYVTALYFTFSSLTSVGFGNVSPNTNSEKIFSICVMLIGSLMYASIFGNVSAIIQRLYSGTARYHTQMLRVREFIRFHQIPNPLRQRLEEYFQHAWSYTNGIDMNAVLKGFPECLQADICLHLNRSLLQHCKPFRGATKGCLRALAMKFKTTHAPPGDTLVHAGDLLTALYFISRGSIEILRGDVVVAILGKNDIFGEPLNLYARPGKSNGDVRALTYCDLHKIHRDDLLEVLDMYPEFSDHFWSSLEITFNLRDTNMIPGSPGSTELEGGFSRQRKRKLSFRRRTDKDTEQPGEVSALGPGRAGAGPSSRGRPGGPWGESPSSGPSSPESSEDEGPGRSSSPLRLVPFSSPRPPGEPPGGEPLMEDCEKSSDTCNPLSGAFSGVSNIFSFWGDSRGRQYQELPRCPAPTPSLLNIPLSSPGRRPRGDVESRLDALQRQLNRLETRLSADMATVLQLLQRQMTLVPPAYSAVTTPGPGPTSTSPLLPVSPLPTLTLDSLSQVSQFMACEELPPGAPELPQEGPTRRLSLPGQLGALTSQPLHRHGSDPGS

SMILES | pKi [1] | microsomal CLint at 0.5 µM [2] | microsomal CLint at 0.5 µM [3] | further results
N[C@H]1CCc2ccc(OCCNS(=O)(=O)c3cccs3)cc2[C@H]1Cc1ccc(Cl)c(Cl)c1 (relative stereo) | 6.79 | 99 µL/min/mg | 95 µL/min/mg | 
Cn1cnc(S(=O)(=O)NCCOc2ccc3c(c2)[C@@H](Cc2cc(F)cc(Cl)c2)[C@@H](N)CC3)c1 (relative stereo) | 8.92 |  |  | 
Oc1ccc2c(c1)C(C1(c3ccc(Cl)cc3)CCC1)NCC2 (stereo unspecified) | 6.91 | 130 µL/min/mg | 343 µL/min/mg | bioavailability [4]: < 1%; inhibition [5]: Active; pIC50 (Cytochrome P450 3A4): < 5.00
Cn1cnc(S(=O)(=O)NCCOc2ccc3c(c2)[C@@H](Cc2ccccc2)[C@@H](N)CC3)c1 (relative stereo) | 8.44 |  |  | 
O=S(=O)(CC1CC1)NC1CN(c2ccc3c(c2)[C@@H](Cc2ccccc2)[C@@H](N2CCC2)CO3)C1 (relative stereo) | 7.74 | < 23 µL/min/mg | 130 µL/min/mg | pIC50 [6]: 4.94; efflux ratio at 1 h, 1 µM [7]: 1
O=S(=O)(CC1CC1)NCCOc1ccc2c(c1)[C@@H](Cc1ccccc1)[C@@H](N1CCC1)CO2 (relative stereo) | 6.03 | 940 µL/min/mg | 239 µL/min/mg | 
CCCS(=O)(=O)NC1CN(c2ccc3c(c2)[C@@H](Cc2ccccc2)[C@@H](N2CCC2)CC3)C1 | 8.59 | < 23 µL/min/mg | 42 µL/min/mg | pIC50 [6]: 5.17; efflux ratio at 1 h, 1 µM [7]: 1.4
Cn1cnc(S(=O)(=O)NCCOc2ccc3c(c2)[C@@H](Cc2ccccc2)[C@@H](NCC(F)(F)F)CC3)c1 (relative stereo) | 7.16 | 69 µL/min/mg | 125 µL/min/mg | efflux ratio at 1 h, 1 µM [7]: 1.4
Cn1cnc(S(=O)(=O)NCCOc2ccc3c(c2)[C@@H](Cc2cccc(Cl)c2)[C@@H](N)CC3)c1 (relative stereo) | 8.82 |  |  | ED50 (Mus musculus): 15 mg/kg
CS(=O)(=O)NCCOc1ccc2c(c1)[C@@H](Cc1ccc(Cl)c(Cl)c1)[C@@H](N)CC2 (relative stereo) | 6.85 | 25 µL/min/mg | 39 µL/min/mg | 
CCCS(=O)(=O)NC1CN(c2ccc3c(c2)[C@@H](Cc2ccccc2)[C@@H](N2CCC2)CO3)C1 (relative stereo) | 7.36 | < 23 µL/min/mg | 66 µL/min/mg | efflux ratio at 1 h, 1 µM [7]: 0.9
Cn1cnc(S(=O)(=O)NCCOc2ccc3c(c2)[C@@H](Cc2ccccc2Cl)[C@@H](N)CC3)c1 (relative stereo) | 7.12 |  |  | 
N[C@H]1CCc2ccc(OCCNS(=O)(=O)C3CCC3)cc2[C@H]1Cc1ccc(Cl)c(Cl)c1 (relative stereo) | 7.49 | 55 µL/min/mg | 49 µL/min/mg | 
CCCCS(=O)(=O)NCCOc1ccc2c(c1)[C@@H](Cc1ccc(Cl)c(Cl)c1)[C@@H](N)CC2 (relative stereo) | 6.87 | 173 µL/min/mg | 35 µL/min/mg | 
CCCS(=O)(=O)NCc1ccc2c(c1)[C@@H](Cc1ccccc1)[C@@H](NC)CC2 (relative stereo) |  |  |  | ED50 (Mus musculus): 2 mg/kg
CN[C@H]1CCc2ccc(OCCNS(=O)(=O)CC3CC3)cc2[C@H]1Cc1ccccc1 | 8.92 |  |  | bioavailability [4]: 22%; ED50 (Mus musculus): 1.4 mg/kg; fCmax [8]: 2.3 nM
N[C@H]1CCc2ccc(OCCNS(=O)(=O)c3ccccc3)cc2[C@H]1Cc1ccc(Cl)c(Cl)c1 | 6.18 | 78 µL/min/mg | 40 µL/min/mg | 
Cn1cnc(S(=O)(=O)NCCOc2ccc3c(c2)[C@@H](Cc2cccc(C(F)(F)F)c2)[C@@H](N)CC3)c1 (relative stereo) | 9.10 |  |  | 
Cn1cnc(S(=O)(=O)NCCOc2ccc3c(c2)[C@@H](Cc2ccc(Cl)cc2)[C@@H](N)CC3)c1 (relative stereo) | 8.96 |  |  | 
Cn1cnc(S(=O)(=O)NCCOc2ccc3c(c2)[C@@H](Cc2ccccc2)[C@@H](N2CCC2)CO3)c1 | 8.48 | 277 µL/min/mg | 37 µL/min/mg | efflux ratio at 1 h, 1 µM [7]: 3.5
O=S(=O)(CC1CC1)NCCOc1ccc2c(c1)[C@@H](Cc1ccccc1)[C@@H](N1CCC1)CC2 | 8.59 | 113 µL/min/mg | 137 µL/min/mg | pIC50 [6]: 7.10; efflux ratio at 1 h, 1 µM [7]: 1.6; bioavailability [4]: 8%; Kp uu [9]: 0.8; ED50 (Mus musculus): 0.5 mg/kg; fCmax [8]: 9.9 nM
CCCS(=O)(=O)NCCOc1ccc2c(c1)[C@@H](Cc1ccc(Cl)c(Cl)c1)[C@@H](N)CC2 (relative stereo) | 7.46 | 95 µL/min/mg | 17 µL/min/mg | bioavailability [4]: 31%; inhibition [5]: Active; Kp uu [9]: 0.05; pIC50 (Cytochrome P450 3A4): < 5.00
N[C@H]1CCc2ccc(OCCNS(=O)(=O)CC3CC3)cc2[C@H]1Cc1ccc(Cl)c(Cl)c1 (relative stereo) | 8.24 | 92 µL/min/mg | 25 µL/min/mg | ED50 (Mus musculus): 14 mg/kg
CCCS(=O)(=O)N[C@@H]1CCN(c2ccc3c(c2)[C@@H](Cc2ccccc2)[C@@H](N2CCC2)CC3)C1=O | 7.55 | < 23 µL/min/mg | 33 µL/min/mg | pIC50 [6]: 5.35; efflux ratio at 1 h, 1 µM [7]: 1.6
Cn1cc(S(=O)(=O)NCCOc2ccc3c(c2)[C@@H](Cc2ccc(Cl)c(Cl)c2)[C@@H](N)CC3)cn1 (relative stereo) | 8.92 | 44 µL/min/mg | 49 µL/min/mg | ED50 (Mus musculus): > 20 mg/kg; fCmax [8]: 0.2 nM
CCCS(=O)(=O)NCc1ccc2c(c1)[C@@H](Cc1ccccc1)[C@@H](N1CCC1)CC2 (relative stereo) |  | 122 µL/min/mg | 302 µL/min/mg | 
CCCS(=O)(=O)NCCOc1ccc2c(c1)C(C1(c3ccc(Cl)cc3)CCC1)NCC2 (stereo unspecified) | 8.52 | 620 µL/min/mg | 450 µL/min/mg | bioavailability [4]: 7%; inhibition [5]: Active; Kp uu [9]: 0.54; pIC50 (Cytochrome P450 3A4): 6.21
Cn1cnc(S(=O)(=O)NCCOc2ccc3c(c2)[C@@H](Cc2ccc(Cl)c(Cl)c2)[C@@H](N)CC3)c1 (relative stereo) | 8.59 | 36 µL/min/mg | 10 µL/min/mg | ED50 (Mus musculus): > 20 mg/kg
